Experimental findings from ChEMBL document CHEMBL1139831, “The influence of modifications in imide fragment structure on 5-HT(1A) and 5-HT(7) receptor affinity and in vivo pharmacological properties of some new 1-(m-trifluoromethylphenyl)piperazines” (Bioorg Med Chem, 2007) are described below.

Assay [1] is filed under the species Mus musculus. Conditions: Swiss Albino, 5 mg/kg.
For assay [2], the system named is Mus musculus. Nature of the assay: Effect on locomotor activity in Swiss Albino mouse assessed as number of crossings in 30 mins at 10 mg/kg administered 30 mins before the test. In kind it is functional. In short, it runs like this: (§1)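 Male Albino Swiss mice given compound ip (1% Tween 80, 10 ml/kg) 30 min before placement singly in plastic cages in a multichannel photobeam activity monitor; ambulation crossings counted over the first 6 min and over a 30 min session. n = 9-10 per group; ANOVA then Dunnett's test.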

Assay [3] relates to Mus musculus. Description: Antidepressant activity in Swiss Albino mouse assessed as immobility time during final 4 mins of 6 mins session at 10 mg/kg administered 30 mins before the test by forced-swimming test. In kind it is functional. In short, it runs like this: (§2)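 Male Albino Swiss mice (24–28 g), compound given ip in 1% aqueous Tween 80 (10 ml/kg), 30 min before test. Mouse placed singly in glass cylinder (25 cm high, 10 cm diameter) holding 6 cm water at 23–25 °C for 6 min; immobility (floating, only small head-keeping movements) timed over last 4 min. n = 9-10 per group; one-way ANOVA then Dunnett's test.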

Assay [4] is filed under the species Mus musculus. The following applies: Swiss Albino, 10 mg/kg.
For assay [5], the system named is Rattus norvegicus. Description: Effect on 8-OH-DPAT-induced lower lip retraction in Wistar rat at 2.5 mg/kg. In kind it is functional.
Assay [6] concerns Mus musculus. Nature of the assay: Effect on locomotor activity in Swiss Albino mouse assessed as number of crossings in 30 mins at 5 mg/kg administered 30 mins before the test. In kind it is functional. Put shortly: as §1
For assay [7], the species on record is Mus musculus. Conditions: Swiss Albino, 10 mg/kg. This is another data set of the same source.
Assay [8] relates to Mus musculus. Nature of the assay: Anxiolytic activity in Swiss Albino mouse assessed as number of punished crossings for 60 secs at 2.5 mg/kg administered 30 mins before the test by four-plate test. The format is functional. Put shortly: (§3)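 Male Albino Swiss mice (24–28 g), compound suspended in 1% aqueous Tween 80, given ip (10 ml/kg). Mouse placed in box with four metal floor plates, 15 s exploration, then floor electrified (120 V, 0.5 s) at each plate-to-plate crossing, no new shock for 3 s. Punished crossings counted over 60 s. n = 9-10/group; one-way ANOVA then Dunnett's test.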

The subject of assay [9] is Mus musculus. Nature of the assay: Anxiolytic activity in Swiss Albino mouse assessed as number of punished crossings for 60 secs at 10 mg/kg administered 30 mins before the test by four-plate test. In kind it is functional. Put shortly: as §3
Assay [10] is described as follows: Displacement of [3H]prazosin from adrenergic alpha1 receptor in rat cortical membranes. The format is cell membranes, Membrane. In short, it runs like this: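 Rat cortical membranes with [3H]-prazosin; phentolamine defines nonspecific binding. 7–9 drug concentrations in triplicate, at least three separate experiments; stopped by GF/B filtration with three ice-cold buffer washes, bound radioactivity by liquid scintillation counting; Ki from non-linear regression and Cheng-Prusoff equation.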

Assay [11] is filed under the species Mus musculus. Conditions: Swiss Albino, 10 mg/kg. This is another data set of the same source.
Assay [12] has as its system Mus musculus. Description: Effect on locomotor activity in Swiss Albino mouse assessed as number of crossings in 6 mins at 10 mg/kg administered 30 mins before the test. The format is functional. Put shortly: (§4)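 Male Albino Swiss mice (24–28 g) given compound ip (suspension in 1% aqueous Tween 80, 10 ml/kg). Animals housed singly in plastic cages in a multichannel photobeam activity monitor. Ambulation crossings counted over first 6 min and over 30-min session. n = 9-10/group; one-way ANOVA then Dunnett's test.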

The species named for assay [13] is Mus musculus. Conditions: Swiss Albino, 5 mg/kg. The source holds these as a separate data set.
The test system of assay [14] is Rattus norvegicus. Description: Effect on lower lip retraction in Wistar rat at 2.5 mg/kg. In kind it is functional. In short, it runs like this: (§5)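 Male Wistar rats (290–310 g) dosed ip in 1% Tween 80 (2 ml/kg), caged singly; lower lip retraction scored 15, 30 and 45 min after dosing as 0 (incisors not visible), 0.5 (partly) or 1 (completely visible), totals up to 3 per rat. n = 6 per group; one-way ANOVA followed by Dunnett's test.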

Assay [15] addresses 5-hydroxytryptamine receptor 7 (Homo sapiens, UniProt P34969). Description: Displacement of [3H]5-CT from human 5HT7 expressed in HEK293 cells. In kind it is cell-based. In short, it runs like this:
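HEK293 cells stably transfected with human 5-HT7(b) cDNA; membranes (10 µg protein) incubated 1 h at 37 °C in 50 mM Tris-HCl pH 7.4 with 4 mM MgCl2, 0.1 mM pargyline, 0.1% ascorbic acid, 0.5 nM [3H]-5-CT and 7–9 test concentrations in triplicate; 10 µM 5-HT defines nonspecific binding. GF/B filtration, scintillation counting; Ki via Cheng-Prusoff from ≥3 experiments.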

For assay [16], the system named is Rattus norvegicus. Description: Effect on lower lip retraction in Wistar rat at 10 mg/kg. The format is functional. In short, it runs like this: as §5
For assay [17], the target named is T1, 5-hydroxytryptamine receptor 1A (Rattus norvegicus, UniProt P19327).
T1 sequence (P19327 whole entry): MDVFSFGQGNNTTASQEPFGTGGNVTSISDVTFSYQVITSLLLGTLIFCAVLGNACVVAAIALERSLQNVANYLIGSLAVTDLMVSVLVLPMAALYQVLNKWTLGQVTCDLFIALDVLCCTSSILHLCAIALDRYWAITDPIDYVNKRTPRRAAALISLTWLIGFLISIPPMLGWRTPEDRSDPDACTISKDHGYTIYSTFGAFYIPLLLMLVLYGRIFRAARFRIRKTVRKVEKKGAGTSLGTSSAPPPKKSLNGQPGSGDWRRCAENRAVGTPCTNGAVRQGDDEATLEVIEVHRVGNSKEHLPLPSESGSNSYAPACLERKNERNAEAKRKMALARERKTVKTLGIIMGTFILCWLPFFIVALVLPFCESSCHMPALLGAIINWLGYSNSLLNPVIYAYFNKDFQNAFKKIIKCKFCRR
Description: Displacement of [3H]8-OH-DPAT from 5HT1A in rat hippocampal membranes. The format is cell membranes, Hippocampus, Membrane. Put shortly:
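Rat hippocampal membranes, [3H]-8-OH-DPAT as radioligand, 5-HT defining nonspecific binding. 7–9 drug concentrations run in triplicate, at least three separate experiments. Filtration through GF/B filters with three ice-cold buffer washes, scintillation counting. Ki from non-linear regression of binding isotherms via Cheng-Prusoff equation.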

Assay [18] is filed under the species Mus musculus. The following applies: Swiss Albino, 10 mg/kg. The source holds these as a separate data set.
The species entered for assay [19] is Mus musculus. Conditions: Swiss Albino, 5 mg/kg. The source holds these as a separate data set.
Assay [20] is filed under the species Mus musculus. The following applies: Swiss Albino, 10 mg/kg. This is another data set of the same source.
For assay [21], the species on record is Mus musculus. Conditions: Swiss Albino, 5 mg/kg. This is another data set of the same source.
In assay [22] the test system is Mus musculus. Nature of the assay: Anxiolytic activity in Swiss Albino mouse assessed as number of punished crossings for 60 secs at 5 mg/kg administered 30 mins before the test by four-plate test. In kind it is functional. In short, it runs like this:
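Male Albino Swiss mice dosed ip (1% aqueous Tween 80, 10 ml/kg) 30 min beforehand. Opaque box floored with four metal plates; 15 s free exploration, then each plate-to-plate crossing triggers a 0.5 s, 120 V floor shock, with no new shock for 3 s if running continues. Punished crossings counted over 60 s; n = 9-10, ANOVA plus Dunnett's test.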

Assay [23] deals with Mus musculus. Nature of the assay: Antidepressant activity in Swiss Albino mouse assessed as immobility time during final 4 mins of 6 mins session at 5 mg/kg administered 30 mins before the test by forced-swimming test. In kind it is functional. In short, it runs like this: as §2
For assay [24], the target named is D(2) dopamine receptor (Rattus norvegicus, UniProt P61169). Description: Displacement of [3H]spiperone from dopamine D2 receptor in rat striatal membranes. The format is cell membranes, Membrane. Put shortly:
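Competition binding on rat striatal membranes using [3H]-spiperone, butaclamol for nonspecific binding; filtration through GF/B filters and scintillation counting. Run at two compound concentrations, each in triplicate, and affinity expressed as estimated Ki.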

Assay [25] is filed under the species Mus musculus. Conditions: Swiss Albino, 10 mg/kg. This is another data set of the same source.
Assay [26] has as its system Mus musculus. Nature of the assay: Effect on locomotor activity in Swiss Albino mouse assessed as number of crossings in 6 mins at 5 mg/kg administered 30 mins before the test. The format is functional. In short, it runs like this: as §4
Assay [27] concerns Rattus norvegicus. Description: Effect on lower lip retraction in Wistar rat at 5 mg/kg. In kind it is functional. Put shortly: as §5
The subject of assay [28] is Mus musculus. Nature of the assay: Anxiolytic activity in Swiss Albino mouse assessed as number of punished crossings for 60 secs at 1.25 mg/kg administered 30 mins before the test by four-plate test. In kind it is functional. Put shortly: as §3
In assay [29] the test system is Mus musculus. Description: Effect on locomotor activity in Swiss Albino mouse assessed as number of crossings in 30 mins at 0.3 mg/kg administered 30 mins before the test. The format is functional. In short, it runs like this: as §1
In assay [30] the test system is Mus musculus. Nature of the assay: Effect on locomotor activity in Swiss Albino mouse assessed as number of crossings in 30 mins at 1 mg/kg administered 30 mins before the test. In kind it is functional. In short, it runs like this:
as §1

The test system of assay [31] is Mus musculus. Nature of the assay: Antidepressant activity in Swiss Albino mouse assessed as immobility time during final 4 mins of 6 mins session at 1.25 mg/kg administered 30 mins before the test by forced-swimming test. The format is functional. In short, it runs like this: as §2
Assay [32] relates to Mus musculus. Nature of the assay: Effect on locomotor activity in Swiss Albino mouse assessed as number of crossings in 6 mins at 0.3 mg/kg administered 30 mins before the test. In kind it is functional. Put shortly: as §1
Assay [33] has as its system Mus musculus. Nature of the assay: Effect on locomotor activity in Swiss Albino mouse assessed as number of crossings in 6 mins at 1 mg/kg administered 30 mins before the test. In kind it is functional. Put shortly:
as §1

Assay [34] deals with Mus musculus. Description: Antidepressant activity in Swiss Albino mouse assessed as immobility time during final 4 mins of 6 mins session at 2.5 mg/kg administered 30 mins before the test by forced-swimming test. The format is functional. Put shortly: as §2
For assay [35], the system named is Mus musculus. Description: Effect on locomotor activity in Swiss Albino mouse assessed as number of crossings in 6 mins at 20 mg/kg administered 30 mins before the test. The format is functional. Put shortly:
as §1

For assay [36], the system named is Mus musculus. Description: Effect on locomotor activity in Swiss Albino mouse assessed as number of crossings in 30 mins at 20 mg/kg administered 30 mins before the test. The format is functional. Put shortly: as §1
For assay [37], the system named is Mus musculus. Nature of the assay: Antidepressant activity in Swiss Albino mouse assessed as immobility time during final 4 mins of 6 mins session at 20 mg/kg administered 30 mins before the test by forced-swimming test. The format is functional. Put shortly: as §2

Structures are written as SMILES.

Sequence of 5-hydroxytryptamine receptor 7 (P34969 whole entry): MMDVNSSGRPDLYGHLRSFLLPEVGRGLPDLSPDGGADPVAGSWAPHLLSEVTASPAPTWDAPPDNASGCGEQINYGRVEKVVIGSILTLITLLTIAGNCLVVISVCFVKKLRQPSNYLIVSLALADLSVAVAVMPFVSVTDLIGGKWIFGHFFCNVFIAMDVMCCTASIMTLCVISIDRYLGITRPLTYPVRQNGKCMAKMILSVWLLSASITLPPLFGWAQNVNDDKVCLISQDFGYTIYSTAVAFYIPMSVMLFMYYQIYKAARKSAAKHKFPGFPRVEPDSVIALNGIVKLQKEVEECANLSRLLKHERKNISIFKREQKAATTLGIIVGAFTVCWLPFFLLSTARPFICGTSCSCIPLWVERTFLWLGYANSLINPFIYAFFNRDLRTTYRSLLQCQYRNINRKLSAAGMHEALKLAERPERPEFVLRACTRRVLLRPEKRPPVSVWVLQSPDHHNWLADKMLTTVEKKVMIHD
Sequence of D(2) dopamine receptor (P61169 whole entry): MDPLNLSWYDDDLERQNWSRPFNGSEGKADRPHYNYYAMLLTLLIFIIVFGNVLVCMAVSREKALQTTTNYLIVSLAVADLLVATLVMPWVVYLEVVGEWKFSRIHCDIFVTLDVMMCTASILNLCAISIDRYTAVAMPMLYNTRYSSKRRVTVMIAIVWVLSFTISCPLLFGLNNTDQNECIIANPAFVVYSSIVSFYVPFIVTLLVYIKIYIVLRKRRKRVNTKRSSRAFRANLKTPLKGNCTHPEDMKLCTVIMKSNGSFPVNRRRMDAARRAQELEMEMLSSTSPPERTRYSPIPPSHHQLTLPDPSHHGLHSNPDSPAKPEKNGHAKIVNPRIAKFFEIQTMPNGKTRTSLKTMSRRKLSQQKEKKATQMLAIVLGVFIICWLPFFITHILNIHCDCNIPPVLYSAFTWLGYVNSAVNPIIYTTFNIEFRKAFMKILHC

Regarding `O=C1CCCC(=O)N1CCCCN1CCN(c2cccc(C(F)(F)F)c2)CC1`, the deltaT is -0.1 °C in assay [1]; -1.1 °C in [4]; -1.3 °C in [7]; -1 °C in [11]; -0.4 °C in assay [13]; -0.8 °C in assay [18]. Also, the deltaT is -0.4 °C in assay [19], -0.9 °C in assay [20], -0.5 °C in assay [21] and -1 °C in [25]. In addition, the Activity worked out at 179.3 in assay [2]; 196.7 s in assay [3]; 2.2 in assay [5]; 526.2 in assay [6]; 4.3 in assay [8]; 5.2 in assay [9]. The Activity in assay [12] amounted to 16.3; in assay [14] it was 1.6; in assay [16], 2.8; in assay [22], 5.8; in [23], 183.9 s; in assay [26], 217.1. In assay [27], this compound came in with an Activity of 2.6. The Ki in [10] is 101 nM; in assay [15], 21 nM; in assay [17], 3 nM; in assay [24] it was greater than 5000 nM.
Take `CC1(C)CC(=O)N(C2CCC(N3CCN(c4cccc(C(F)(F)F)c4)CC3)CC2)C(=O)C1` (centres undefined): the Activity was 4.6 in assay [8]; 4.4 in assay [28]; 630.1 in assay [29]; 535.3 in [30]; 150.4 s in [31]; 212 in assay [32]. Also, the Activity is given as 4.6 in [22], 113.3 s in assay [23], 211.7 in [33] and 98.2 s in [34]. Further, the Ki turned out to be 268 nM in assay [10] and 221 nM in assay [15].
Turning to `CN(C)CCCN1c2ccccc2CCc2ccccc21` [IMIPRAMINE], the Activity in assay [2] turned out to be 876.8; in [3], 149.1 s; in [35], 314.9; in [36] it was 625.3; in assay [37], 107.8 s.
